# Laboratory results as given in ChEMBL document CHEMBL3124788, “Identification of human presequence protease (hPreP) agonists for the treatment of Alzheimer's disease” (Eur J Med Chem, 2014).
# pEC50: −log10 of the molar value. The source made the active and inactive calls. The calls are words filed in the database; no cut-off is given here.
# Tests used:
# [1] = target: T1, Presequence protease, mitochondrial (Homo sapiens) (UniProt Q5JRX3); assay: Agonist activity at human PreP assessed as degradation of biotin-labeled amyloid beta (1 to 42) up to 1 uM after 2.5 hrs by Immunoblotting assay
# T1 sequence (whole entry): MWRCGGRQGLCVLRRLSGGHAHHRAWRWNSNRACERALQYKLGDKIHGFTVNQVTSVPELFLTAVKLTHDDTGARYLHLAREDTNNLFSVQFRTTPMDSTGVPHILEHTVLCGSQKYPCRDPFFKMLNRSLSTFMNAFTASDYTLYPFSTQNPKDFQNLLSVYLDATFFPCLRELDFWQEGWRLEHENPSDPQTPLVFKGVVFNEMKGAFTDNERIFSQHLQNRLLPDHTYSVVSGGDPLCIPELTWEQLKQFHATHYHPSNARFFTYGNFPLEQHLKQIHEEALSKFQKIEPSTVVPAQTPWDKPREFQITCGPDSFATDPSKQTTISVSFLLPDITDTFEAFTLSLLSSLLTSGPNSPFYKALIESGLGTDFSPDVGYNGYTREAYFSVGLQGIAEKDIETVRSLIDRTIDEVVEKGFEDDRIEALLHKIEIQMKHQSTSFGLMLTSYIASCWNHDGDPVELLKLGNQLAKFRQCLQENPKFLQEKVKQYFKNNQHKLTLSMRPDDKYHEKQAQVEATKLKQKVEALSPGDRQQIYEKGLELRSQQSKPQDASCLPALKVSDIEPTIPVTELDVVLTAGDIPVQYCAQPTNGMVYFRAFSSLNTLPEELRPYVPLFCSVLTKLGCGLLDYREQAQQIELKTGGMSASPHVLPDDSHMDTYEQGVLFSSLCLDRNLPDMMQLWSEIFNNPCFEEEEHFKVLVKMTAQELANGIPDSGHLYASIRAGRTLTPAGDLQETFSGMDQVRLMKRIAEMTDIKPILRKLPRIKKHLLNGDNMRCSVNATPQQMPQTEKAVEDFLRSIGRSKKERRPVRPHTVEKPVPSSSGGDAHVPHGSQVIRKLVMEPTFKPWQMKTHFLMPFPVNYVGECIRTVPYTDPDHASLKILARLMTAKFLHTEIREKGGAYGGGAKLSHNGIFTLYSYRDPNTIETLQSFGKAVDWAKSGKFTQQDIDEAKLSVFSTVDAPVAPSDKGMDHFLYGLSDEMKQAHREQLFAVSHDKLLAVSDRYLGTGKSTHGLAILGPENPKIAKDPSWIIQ
# In short: (§1)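 Biotin-labeled Aβ(1–42) (0.02 μg) incubated 2.5 h with 1 μg purified hPreP in 20 mM HEPES-KOH pH 8.0 with 10 mM MgCl2, compound 0.00001–100 μM. Products were run on 12% Bis-Tris gel and transferred to nitrocellulose. Membrane dried and blocked in 2% milk-PBS, then probed with ExtrAvidin peroxidase and ECL. Degradation measured relative to enzyme alone. EC50 from nonlinear log(agonist) vs normalized response regression.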
# [2] = target: T1, Presequence protease, mitochondrial (Homo sapiens); assay: Agonist activity at human PreP assessed as degradation of ATP synthase pF1beta subunit (2 to 56) after 2.5 hrs by Immunoblotting assay relative to control; details: in the assay text read “(2 to 54)” for “(2 to 56)”
# In short: (§2)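 Purified human PreP (1 μg) incubated with biotin-labeled pF1β (2–54) presequence peptide (0.02 μg) in 20 mM HEPES-KOH pH 8.0, 10 mM MgCl2, with compound at 0.00001–100 μM, for 2.5 h. Reactions were stopped with sample buffer and resolved on 12% Bis-Tris gel. Blot probed with anti-F1β (1:2000), HRP anti-rabbit, ECL. Bands quantified by densitometry versus hPreP alone. EC50 from nonlinear log(agonist) vs normalized response fit.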
# [3] = target: T2, Presequence protease, mitochondrial (Homo sapiens, UniProt Q5JRX3); assay: Agonist activity at human PreP assessed as degradation of fluorogenic substrate V measured for 10 mins by fluorometric analysis
# T2 sequence (Q5JRX3 whole entry): T1 sequence (whole entry)
# [4] = target: T1, Presequence protease, mitochondrial (Homo sapiens); assay: Agonist activity at human PreP assessed as degradation of ATP synthase pF1beta subunit (2 to 54) after 2.5 hrs by Immunoblotting assay
# [5] = target: T1, Presequence protease, mitochondrial (Homo sapiens); assay: Agonist activity at human PreP assessed as degradation of ATP synthase pF1beta subunit (2 to 54) at 1 uM after 2.5 hrs by Immunoblotting assay
# [6] = target: T2, Presequence protease, mitochondrial; assay: (§3) Agonist activity at human PreP assessed as degradation of biotin-labeled amyloid beta (1 to 42) after 2.5 hrs by Immunoblotting assay; in short: as §1
# [7] = target: T1, Presequence protease, mitochondrial (Homo sapiens); assay: as §3; in short: as §1
# [8] = target: T1, Presequence protease, mitochondrial (Homo sapiens); assay: Agonist activity at human PreP assessed as degradation of biotin-labeled amyloid beta (1 to 42) after 2.5 hrs by Immunoblotting assay relative to control; in short: as §1
# [9] = target: T1, Presequence protease, mitochondrial (Homo sapiens); assay: Agonist activity at human PreP assessed as degradation of fluorogenic substrate V at 1 uM measured for 10 mins by fluorometric analysis
# [10] = target: T2, Presequence protease, mitochondrial; assay: Agonist activity at human PreP assessed as degradation of ATP synthase pF1beta subunit (2 to 56) after 2.5 hrs by Immunoblotting assay; details: in the assay text read “(2 to 54)” for “(2 to 56)”; in short: as §2
compound,measurement,setting,value
O=[N+]([O-])c1ccc2c(c1)N(Cc1cc(Br)ccc1O)C(c1cc(Br)ccc1O)N2Cc1cc(Br)ccc1O (stereo not given),Activity,[1],Active
same,Activity,[2],55%
same,pEC50,[3],7.24
same,Activity,[4],Dose-dependent effect
same,Activity,[5],Active
same,pEC50,[6],6.40
same,Activity,[7],Dose-dependent effect
same,Activity,[8],54%
same,fold change (FC),[9],1.8
same,pEC50,[10],6.22
